Blank lines part the entries; values can stand above or below the compound they belong to. Activity calls are given as the source filed them. The rule behind the calls is not given here.
Experiments:
[1] = biological target: Tyrosine-protein kinase BTK (Homo sapiens) (UniProt Q06187); assay: Inhibition of human recombinant BTK at 500 nM in presence of ATP by radiometric assay relative to control
[2] = biological target: Calcium/calmodulin-dependent protein kinase type II subunit alpha (Homo sapiens) (UniProt Q9UQM7); assay: Inhibition of human recombinant CaMK2a at 500 nM in presence of ATP by radiometric assay relative to control
[3] = biological target: Serine/threonine-protein kinase 24 (Homo sapiens) (UniProt Q9Y6E0); assay: Inhibition of human recombinant MST3 at 500 nM in presence of ATP by radiometric assay relative to control
[4] = biological target: T1, Receptor-interacting serine/threonine-protein kinase 1 (Homo sapiens) (UniProt Q13546); assay: Inhibition of human recombinant RIPK1 at 500 nM in presence of ATP by radiometric assay relative to control
T1 sequence (whole entry): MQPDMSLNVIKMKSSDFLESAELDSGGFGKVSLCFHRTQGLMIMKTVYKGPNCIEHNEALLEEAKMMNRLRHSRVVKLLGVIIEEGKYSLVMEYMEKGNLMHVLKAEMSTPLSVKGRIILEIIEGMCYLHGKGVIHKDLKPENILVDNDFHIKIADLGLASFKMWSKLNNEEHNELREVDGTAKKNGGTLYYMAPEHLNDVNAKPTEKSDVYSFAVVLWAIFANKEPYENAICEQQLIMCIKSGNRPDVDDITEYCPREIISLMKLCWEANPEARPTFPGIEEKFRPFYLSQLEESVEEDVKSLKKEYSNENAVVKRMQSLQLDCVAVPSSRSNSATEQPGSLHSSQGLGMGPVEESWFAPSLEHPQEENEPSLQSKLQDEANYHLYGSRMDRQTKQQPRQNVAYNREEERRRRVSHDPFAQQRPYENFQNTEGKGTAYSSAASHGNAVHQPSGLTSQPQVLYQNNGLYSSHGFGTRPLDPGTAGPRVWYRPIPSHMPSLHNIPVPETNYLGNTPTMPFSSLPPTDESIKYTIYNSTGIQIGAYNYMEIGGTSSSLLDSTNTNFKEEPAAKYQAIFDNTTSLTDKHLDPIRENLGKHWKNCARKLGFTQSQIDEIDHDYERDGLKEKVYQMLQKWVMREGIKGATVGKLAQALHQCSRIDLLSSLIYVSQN

[5] = biological target: T2, Testis-specific serine/threonine-protein kinase 2 (Homo sapiens) (UniProt Q96PF2); assay: Inhibition of human recombinant TSSK2 at 500 nM in presence of ATP by radiometric assay relative to control
T2 sequence (whole entry): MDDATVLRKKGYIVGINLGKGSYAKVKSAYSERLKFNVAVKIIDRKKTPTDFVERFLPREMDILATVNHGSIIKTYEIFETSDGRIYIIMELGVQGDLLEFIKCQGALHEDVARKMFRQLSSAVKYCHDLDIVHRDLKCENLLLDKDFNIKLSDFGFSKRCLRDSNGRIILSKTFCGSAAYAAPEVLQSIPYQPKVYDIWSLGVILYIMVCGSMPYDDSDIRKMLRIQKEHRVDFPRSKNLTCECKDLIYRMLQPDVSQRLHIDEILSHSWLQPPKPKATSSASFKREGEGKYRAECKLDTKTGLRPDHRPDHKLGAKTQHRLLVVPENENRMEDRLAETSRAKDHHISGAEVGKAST

[6] = biological target: Calcium/calmodulin-dependent protein kinase type II subunit delta (Homo sapiens) (UniProt Q13557); assay: Inhibition of human recombinant CaMK2d at 500 nM related to control ULK1
[7] = biological target: Glycogen synthase kinase-3 alpha (Homo sapiens) (UniProt P49840); assay: Inhibition of human recombinant GSK3A at 500 nM related to control ULK1
U2OS = assay: Inhibition of autophagy in human U2OS cells assessed as ATG12-positive puncta formation at 5 uM incubated for 2.5 hrs in presence of AZD8055 by Fluorescent microscopy based analysis; assay type: functional, cell-based
Summary of the method: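 U2OS cells treated 2.5 hr with vehicle or 100 nM AZD8055, with or without 5 μM inhibitor; fixed and immunostained for endogenous ATG12; ATG12-positive puncta (phagophores) assessed by fluorescence microscopy.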

[8] = biological target: Receptor tyrosine-protein kinase erbB-2 (Homo sapiens) (UniProt P04626); assay: Inhibition of human recombinant ErbB2 at 40 nM in presence of ATP by radiometric assay relative to control
[9] = biological target: Mitogen-activated protein kinase kinase kinase 9 (Homo sapiens) (UniProt P80192); assay: Inhibition of human recombinant MLK1 at 40 nM in presence of ATP by radiometric assay relative to control
[10] = biological target: Phosphorylase b kinase gamma catalytic chain, skeletal muscle/heart isoform (Homo sapiens) (UniProt Q16816); assay: Inhibition of human recombinant PHKg1 at 40 nM in presence of ATP by radiometric assay relative to control
[11] = biological target: Serine/threonine-protein kinase WNK1 (Homo sapiens) (UniProt Q9H4A3); assay: Inhibition of human recombinant Wnk1 at 40 nM in presence of ATP by radiometric assay relative to control
[12] = biological target: Activated CDC42 kinase 1 (Homo sapiens) (UniProt Q07912); assay: Inhibition of human recombinant ACK at 40 nM related to control ULK1
Summary of the method: (§1)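 Radiometric activity assays in a panel of 327 human recombinant kinases, each run in duplicate at one inhibitor concentration. Activity remaining is expressed as percent of vehicle control, and percent inhibition is calculated as 100% minus percent activity remaining.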

[13] = biological target: Tyrosine-protein kinase receptor UFO (Homo sapiens) (UniProt P30530); assay: Inhibition of human recombinant AXL at 40 nM related to control ULK1; summary of the method: as §1
[14] = biological target: T3, Interleukin-1 receptor-associated kinase 4 (Homo sapiens) (UniProt Q9NWZ3); assay: Inhibition of human recombinant IRAK4 at 40 nM related to control ULK1
T3 sequence (whole entry): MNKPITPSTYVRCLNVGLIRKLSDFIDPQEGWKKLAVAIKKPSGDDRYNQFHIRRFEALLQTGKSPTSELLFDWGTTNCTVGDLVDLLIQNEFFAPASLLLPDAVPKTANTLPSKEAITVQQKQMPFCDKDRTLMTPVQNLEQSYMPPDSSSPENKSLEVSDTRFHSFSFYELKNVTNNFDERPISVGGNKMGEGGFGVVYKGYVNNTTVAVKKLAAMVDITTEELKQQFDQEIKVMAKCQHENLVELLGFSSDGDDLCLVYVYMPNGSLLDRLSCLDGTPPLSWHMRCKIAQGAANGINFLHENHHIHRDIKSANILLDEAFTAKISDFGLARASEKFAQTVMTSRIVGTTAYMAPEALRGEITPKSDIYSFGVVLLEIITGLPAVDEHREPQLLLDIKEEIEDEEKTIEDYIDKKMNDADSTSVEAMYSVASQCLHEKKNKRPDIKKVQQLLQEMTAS

[15] = biological target: Casein kinase II subunit alpha' (Homo sapiens) (UniProt P19784); assay: Inhibition of human recombinant CK2a2 at 15 nM in presence of ATP by radiometric assay relative to control
[16] = biological target: T3, Interleukin-1 receptor-associated kinase 4 (Homo sapiens); assay: Inhibition of human recombinant IRAK4 at 15 nM in presence of ATP by radiometric assay relative to control

Sequence of Phosphorylase b kinase gamma catalytic chain, skeletal muscle/heart isoform (Homo sapiens) (Q16816 whole entry, looked up, canonical isoform): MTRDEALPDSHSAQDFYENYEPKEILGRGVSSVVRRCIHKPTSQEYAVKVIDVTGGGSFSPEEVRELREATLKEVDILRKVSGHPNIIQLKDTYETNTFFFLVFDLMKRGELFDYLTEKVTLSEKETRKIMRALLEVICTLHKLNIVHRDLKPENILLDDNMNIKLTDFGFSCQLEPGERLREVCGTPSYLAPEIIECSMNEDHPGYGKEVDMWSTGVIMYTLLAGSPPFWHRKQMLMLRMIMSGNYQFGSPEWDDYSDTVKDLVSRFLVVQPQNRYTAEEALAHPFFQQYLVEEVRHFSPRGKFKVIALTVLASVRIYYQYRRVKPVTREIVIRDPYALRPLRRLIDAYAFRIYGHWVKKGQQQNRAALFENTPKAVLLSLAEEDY
Sequence of Tyrosine-protein kinase BTK (Homo sapiens) (Q06187 whole entry): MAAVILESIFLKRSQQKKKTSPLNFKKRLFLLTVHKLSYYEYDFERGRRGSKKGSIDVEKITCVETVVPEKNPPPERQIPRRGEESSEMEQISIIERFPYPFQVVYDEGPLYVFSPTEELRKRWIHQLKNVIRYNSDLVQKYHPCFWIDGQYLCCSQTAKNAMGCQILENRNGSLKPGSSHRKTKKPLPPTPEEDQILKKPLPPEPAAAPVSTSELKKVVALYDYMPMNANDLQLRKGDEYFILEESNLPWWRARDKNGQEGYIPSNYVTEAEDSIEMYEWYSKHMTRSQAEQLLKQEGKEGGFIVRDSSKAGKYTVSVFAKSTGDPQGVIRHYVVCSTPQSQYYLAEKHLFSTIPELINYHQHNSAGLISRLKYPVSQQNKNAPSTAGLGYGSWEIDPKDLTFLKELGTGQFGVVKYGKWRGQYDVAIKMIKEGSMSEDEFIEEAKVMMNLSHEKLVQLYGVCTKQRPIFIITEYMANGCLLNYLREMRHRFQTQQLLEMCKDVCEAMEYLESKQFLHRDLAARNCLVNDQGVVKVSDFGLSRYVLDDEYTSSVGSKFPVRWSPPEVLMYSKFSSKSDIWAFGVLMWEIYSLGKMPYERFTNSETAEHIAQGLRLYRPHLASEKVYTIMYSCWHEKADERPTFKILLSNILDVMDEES
Sequence of Receptor tyrosine-protein kinase erbB-2 (Homo sapiens) (P04626 whole entry): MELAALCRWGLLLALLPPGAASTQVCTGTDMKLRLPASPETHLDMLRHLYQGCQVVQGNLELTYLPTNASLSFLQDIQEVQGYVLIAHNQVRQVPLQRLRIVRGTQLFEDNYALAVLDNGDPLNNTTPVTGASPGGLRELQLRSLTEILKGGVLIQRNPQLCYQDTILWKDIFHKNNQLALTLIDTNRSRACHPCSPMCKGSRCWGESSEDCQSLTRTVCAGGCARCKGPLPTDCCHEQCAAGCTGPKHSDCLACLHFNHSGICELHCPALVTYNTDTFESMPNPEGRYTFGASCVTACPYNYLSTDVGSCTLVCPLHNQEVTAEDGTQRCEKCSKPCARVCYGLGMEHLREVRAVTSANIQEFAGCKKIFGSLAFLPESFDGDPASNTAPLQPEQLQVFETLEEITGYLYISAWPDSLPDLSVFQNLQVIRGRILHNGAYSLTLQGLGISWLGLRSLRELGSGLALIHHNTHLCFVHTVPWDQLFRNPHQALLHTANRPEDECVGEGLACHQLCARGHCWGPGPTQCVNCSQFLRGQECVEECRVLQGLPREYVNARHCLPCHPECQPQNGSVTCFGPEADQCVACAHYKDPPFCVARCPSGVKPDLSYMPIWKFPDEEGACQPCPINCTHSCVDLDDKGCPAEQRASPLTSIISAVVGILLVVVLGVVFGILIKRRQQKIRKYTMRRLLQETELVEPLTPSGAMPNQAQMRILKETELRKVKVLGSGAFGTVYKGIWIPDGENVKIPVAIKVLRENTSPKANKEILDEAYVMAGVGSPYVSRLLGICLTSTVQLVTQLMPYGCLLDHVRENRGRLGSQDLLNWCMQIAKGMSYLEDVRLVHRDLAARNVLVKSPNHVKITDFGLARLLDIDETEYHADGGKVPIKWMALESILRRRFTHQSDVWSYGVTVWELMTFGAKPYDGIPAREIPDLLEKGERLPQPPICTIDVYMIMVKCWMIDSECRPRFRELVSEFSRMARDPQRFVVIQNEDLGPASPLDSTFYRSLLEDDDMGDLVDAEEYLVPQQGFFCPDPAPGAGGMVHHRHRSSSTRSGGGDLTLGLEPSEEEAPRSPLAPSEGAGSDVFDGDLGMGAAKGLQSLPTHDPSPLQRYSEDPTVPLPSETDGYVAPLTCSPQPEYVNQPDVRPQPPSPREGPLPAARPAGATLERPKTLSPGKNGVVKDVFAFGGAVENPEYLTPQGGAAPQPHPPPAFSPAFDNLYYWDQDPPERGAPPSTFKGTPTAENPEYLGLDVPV
Sequence of Activated CDC42 kinase 1 (Homo sapiens) (Q07912 whole entry, looked up): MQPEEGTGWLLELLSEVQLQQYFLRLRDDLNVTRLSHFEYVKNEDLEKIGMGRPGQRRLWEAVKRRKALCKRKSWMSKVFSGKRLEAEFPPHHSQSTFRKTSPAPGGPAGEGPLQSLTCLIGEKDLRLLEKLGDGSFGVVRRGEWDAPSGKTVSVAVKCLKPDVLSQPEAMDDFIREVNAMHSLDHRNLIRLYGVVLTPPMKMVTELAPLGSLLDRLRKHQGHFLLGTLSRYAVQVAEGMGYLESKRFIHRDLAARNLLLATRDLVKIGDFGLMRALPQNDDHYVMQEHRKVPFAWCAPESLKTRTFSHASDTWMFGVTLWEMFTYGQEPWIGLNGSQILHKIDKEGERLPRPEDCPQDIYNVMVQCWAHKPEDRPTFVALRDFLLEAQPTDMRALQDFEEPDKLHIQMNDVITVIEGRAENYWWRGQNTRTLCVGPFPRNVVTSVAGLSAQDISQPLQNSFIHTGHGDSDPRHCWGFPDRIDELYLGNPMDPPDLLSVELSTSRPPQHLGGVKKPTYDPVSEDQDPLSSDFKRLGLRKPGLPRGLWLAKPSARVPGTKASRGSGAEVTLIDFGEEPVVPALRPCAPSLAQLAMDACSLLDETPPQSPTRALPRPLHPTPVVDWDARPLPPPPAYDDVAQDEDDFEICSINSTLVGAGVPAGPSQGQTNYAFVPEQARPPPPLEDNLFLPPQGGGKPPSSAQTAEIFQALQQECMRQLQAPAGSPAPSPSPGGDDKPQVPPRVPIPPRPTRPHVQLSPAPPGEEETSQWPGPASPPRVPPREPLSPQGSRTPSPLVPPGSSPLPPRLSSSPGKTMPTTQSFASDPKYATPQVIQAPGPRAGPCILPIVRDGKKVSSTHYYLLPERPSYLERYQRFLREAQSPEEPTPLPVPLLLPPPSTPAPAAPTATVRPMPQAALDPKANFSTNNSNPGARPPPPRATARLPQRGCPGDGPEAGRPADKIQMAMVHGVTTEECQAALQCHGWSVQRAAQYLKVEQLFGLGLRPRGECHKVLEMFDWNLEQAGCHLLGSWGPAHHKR
Sequence of Glycogen synthase kinase-3 alpha (Homo sapiens) (P49840 2-483 limits assumed): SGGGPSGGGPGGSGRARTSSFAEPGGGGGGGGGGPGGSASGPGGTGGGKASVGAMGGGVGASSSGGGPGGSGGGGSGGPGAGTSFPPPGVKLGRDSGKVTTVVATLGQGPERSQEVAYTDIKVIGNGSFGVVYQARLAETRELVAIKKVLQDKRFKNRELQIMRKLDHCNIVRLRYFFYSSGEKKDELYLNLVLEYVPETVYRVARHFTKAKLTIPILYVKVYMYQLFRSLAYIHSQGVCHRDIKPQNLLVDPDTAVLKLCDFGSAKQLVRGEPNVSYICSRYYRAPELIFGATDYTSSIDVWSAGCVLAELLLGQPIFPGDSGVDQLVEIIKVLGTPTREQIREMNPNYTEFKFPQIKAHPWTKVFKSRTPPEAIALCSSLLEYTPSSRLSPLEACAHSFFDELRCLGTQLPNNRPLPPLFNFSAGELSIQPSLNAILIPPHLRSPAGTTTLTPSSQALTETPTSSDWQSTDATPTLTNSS
Sequence of Casein kinase II subunit alpha' (Homo sapiens) (P19784 whole entry, looked up): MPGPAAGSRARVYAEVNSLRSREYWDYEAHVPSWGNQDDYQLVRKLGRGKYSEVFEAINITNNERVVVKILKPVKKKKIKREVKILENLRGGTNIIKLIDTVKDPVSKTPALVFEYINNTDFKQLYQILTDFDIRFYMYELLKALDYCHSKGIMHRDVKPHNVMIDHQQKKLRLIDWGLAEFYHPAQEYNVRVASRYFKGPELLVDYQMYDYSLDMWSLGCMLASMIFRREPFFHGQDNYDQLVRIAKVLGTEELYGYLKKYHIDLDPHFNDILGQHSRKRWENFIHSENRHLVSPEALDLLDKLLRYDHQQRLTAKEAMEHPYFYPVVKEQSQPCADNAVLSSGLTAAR
Sequence of Serine/threonine-protein kinase 24 (Homo sapiens) (Q9Y6E0 whole entry, looked up): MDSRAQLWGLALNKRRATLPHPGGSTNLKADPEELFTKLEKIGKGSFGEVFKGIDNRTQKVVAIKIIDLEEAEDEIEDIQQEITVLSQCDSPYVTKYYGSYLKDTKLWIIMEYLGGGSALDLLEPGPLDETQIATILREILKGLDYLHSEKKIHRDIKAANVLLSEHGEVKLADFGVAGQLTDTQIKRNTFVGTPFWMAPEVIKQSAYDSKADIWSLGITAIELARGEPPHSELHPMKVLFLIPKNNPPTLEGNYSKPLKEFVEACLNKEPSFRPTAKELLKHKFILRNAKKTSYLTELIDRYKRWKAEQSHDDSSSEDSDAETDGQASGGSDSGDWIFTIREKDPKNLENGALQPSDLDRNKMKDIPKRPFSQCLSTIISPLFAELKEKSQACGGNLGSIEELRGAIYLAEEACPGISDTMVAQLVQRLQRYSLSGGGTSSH

inhibition [1]: 0%
inhibition [2]: 0%
inhibition [3]: 58%
inhibition [4]: 7%
inhibition [5]: 2%
fold change (FC) [6]: 0.12
fold change (FC) [7]: 0
Compound: CNC(=O)c1ccccc1Oc1nc(Nc2cc(OC)c(OC)c(OC)c2)ncc1Br

inhibition [8]: 0%
inhibition [9]: 7%
inhibition [10]: 12%
inhibition [11]: 12%
fold change (FC) [12]: 0.23
fold change (FC) [13]: 0.07
fold change (FC) [14]: 0
Compound: O=C(N[C@@H](C1CC1)C(F)(F)F)c1cc(-c2cnn3cc(-c4ccc(F)cc4)cnc23)cs1
inhibition (U2OS): Active

inhibition [15]: 5%
inhibition [16]: 0%
Compound: CC(C)[C@H](NC(=O)c1cc(-c2cnn3cc(-c4ccc(OCCN5CCCCC5)cc4)cnc23)cs1)C(F)(F)F

From ChEMBL document CHEMBL5653631, “A Potent and Selective ULK1 Inhibitor Suppresses Autophagy and Sensitizes Cancer Cells to Nutrient Stress” (iScience, 2018)
